Experimental data: ChEMBL document CHEMBL4130515, “Identification of Privileged Antichlamydial Natural Products by a Ligand-Based Strategy” (J Nat Prod, 2017)

Experiments:
HL = test: (§1) Cytotoxicity against human HL cells assessed as cell viability at 50 uM after 72 hrs by resazurin dye based fluorescence assay relative to control; settings: hl, 72 h, 50 µM
In short: (§2)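 HL cells grown overnight to confluence, then exposed to compound at 50 μM for 72 h at 37 °C, four parallel replicates. Read-out after 2 h with 20 μM resazurin in PBS, fluorescence at 570/590 nm (ex/em). Viability % is relative to cells in 0.25% DMSO medium. Usnic acid 50 μM as positive control.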

[1] = as §1; settings: HL cells, read-out: Activity; in short: as §2
Chlamydia pneumoniae [2] = test: Antichlamydial activity against Chlamydia pneumoniae K7 infected in HL cells assessed as chlamydial inhibition at 50 uM after 70 hrs by fluorescent microscopic analysis; type: functional
In short: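 Confluent HL cells infected with C. pneumoniae K7 at MOI 0.3 in medium with 1 μg/mL cycloheximide, centrifuged 500 rpm 1 h, then held at 37 °C for 1 h. At 2 h, compound added at 50 μM or DMSO vehicle. After 70 h at 37 °C, inclusions stained and counted in four fields per coverslip under a fluorescence microscope (20×). Inhibition % is relative to mean vehicle counts.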

Chlamydia pneumoniae [3] = test: Antichlamydial activity against Chlamydia pneumoniae K7 infected in HL cells after 70 hrs by fluorescent microscopic analysis; type: functional, organism-based; settings: K7, HL, 70 h
In short: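 HL cells grown to confluence, infected with C. pneumoniae K7 at MOI 0.3 in medium with 1 μg/mL cycloheximide, centrifuged 500 rpm 1 h, then 37 °C 1 h. At 2 h, inoculum replaced by cycloheximide medium with compound at 12 concentrations from 1 nM to 100 μM. Incubated 70 h at 37 °C, stained, and inclusions counted by fluorescence microscopy. Three runs; IC50 from variable-slope sigmoidal fit. Azithromycin 20 nM as positive control.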

Structure (SMILES) | Activity (HL) | viability at 72 h, 50 µM [1] [%] | inhibition at 50 µM (Chlamydia pneumoniae [2]) [%] | IC50 (Chlamydia pneumoniae [3]) [µM]
O=c1cc(-c2ccccc2)oc2cc(O)cc(O)c12 [CHRYSIN] | Toxic |  |  | 
COc1ccc2ccc(=O)oc2c1CC=C(C)C [OSTHOLE] | Toxic |  |  | 
OC1c2ccccc2N=C2CCCN21 (stereo not given) [PEGANOLE] |  | 95.2 | 66.2 | 35.1
